Source: PubChem (The Scripps Research Institute Molecular Screening Center)
Sampled rows, rich in hits. Any-hit rate of the full collection: about 2.6%.
SIAE inh – human SIAE inhibitors, primary screen, biochemical, fluorescence polarization, FP-Rh probe, 1536-well HTS | inhibition, % at 9.66 µM | hit rate 0.69% among 370,000 | SIAE FP-Rh probe binding;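 active = inhibition above a cutoff: mean of compounds within the control limits plus 3 SD of those, cut at about 17% in these data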;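 note: 0% = plate median of compound wells and 100% = probe without SIAE protein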
ABHD4 inh – ABHD4 inhibitors, primary screen, biochemical, fluorescence polarization, mouse; (Lyso)-N-acylphosphatidylethanolamine lipase (Mus musculus), Q8VD66; purified mABHD4, FP-Rh probe fluorescence polarization; inhibition, % at 8.92 µM; hit rate 0.54% among 370,000; AID 720543, 2013;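 active = inhibition exceeding the mean over every tested compound plus 3 SD, cut at about 30% in these data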;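 note: 0% = plate median of compound wells and 100% = S159A mutant with DMSO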
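system = mouse ABHD4 enzyme, wild type | medium = HEPES pH 7.0, NaCl, Pluronic buffer | also added = FP-Rh probe | incubation = Enzyme–compound pre-incubation 45 min, then probe 60 min, both 25 °C | technique = fluorescence polarization, excitation 525 nm, emission 598 nm, BODIPY TMR filters | controls = S159A mutant high control, sample median low control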
TCR-CD3 inh – inhibitors of human TCR-CD3 interaction, primary screen, biochemical, fluorescence, TAMRA-labeled TCR probe. T-cell receptor (TCR). hit rate 0.37% among 360,000. inhibition, % at 9.4 µM; in the data active = inhibition above about 19%;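 note: recombinant mutant TCR 2C K166C tagged with TAMRA read by polarization; 0% = receptor in buffer alone and 100% = receptor with positive control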
PRMT1 FP inh – PRMT1 methyltransferase inhibitors, primary screen, biochemical, fluorescence polarization. Protein arginine N-methyltransferase 1 (Homo sapiens), Q99873. recombinant PRMT1, activity-based probe fluorescence polarization. inhibition, % at 2.79 µM. hit rate 1.3% among 370,000. AID 652257, 2013;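 active = inhibition above about 21% made by adding two undisclosed values, limit read from the data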
HTRA1 inhibitor – HTRA1 serine protease inhibitors, primary screen, biochemical, fluorescence polarization, HTS. Q92743. inhibition, % at 5.96 µM. recombinant HTRA1, FP-rhodamine activity-based probe. hit rate 0.5% among 340,000. AID 504803, 2011; in the data active = inhibition above about 36%;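 note: 0% = enzyme with DMSO and 100% = wells lacking enzyme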
Target sequence (Q92743 whole entry, looked up): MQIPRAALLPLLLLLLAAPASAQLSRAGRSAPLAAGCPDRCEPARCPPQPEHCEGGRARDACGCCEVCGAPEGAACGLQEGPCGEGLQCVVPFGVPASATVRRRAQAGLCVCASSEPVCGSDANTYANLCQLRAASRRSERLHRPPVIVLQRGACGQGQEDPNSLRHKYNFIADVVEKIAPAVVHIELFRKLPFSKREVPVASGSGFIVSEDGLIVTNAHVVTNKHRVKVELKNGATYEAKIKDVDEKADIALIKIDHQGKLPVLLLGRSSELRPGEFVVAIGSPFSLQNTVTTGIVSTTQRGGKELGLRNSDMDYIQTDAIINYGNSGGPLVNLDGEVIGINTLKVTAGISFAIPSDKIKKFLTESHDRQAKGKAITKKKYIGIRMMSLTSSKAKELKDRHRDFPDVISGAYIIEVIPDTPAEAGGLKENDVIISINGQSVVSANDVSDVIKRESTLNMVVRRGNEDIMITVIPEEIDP
* hit, by the source's call; nt = no result shown.

SMILES	SIAE inh	ABHD4 inh	TCR-CD3 inh	PRMT1 FP inh	HTRA1 inhibitor
Oc1cccc(NC(=S)Nc2ccc(SC(F)F)cc2)c1	6	-16	-6	10	6
O=C(O)c1ccc(S(=O)(=O)Nc2ccc(O)c(Sc3nc4ccccc4s3)c2)cc1	-10	12	5	22*	0
O=C(c1ccncc1)c1ccc(N2CCN(C3CC(=O)N(Cc4cccs4)C3=O)CC2)cc1 (stereo not given)	0	-3	-1	3	-1
COc1ccc(CN2CCC(CNC(=O)Nc3ccccc3)CC2)cc1	7	-16	nt	-6	nt
CNc1cccccc1=S	3	15	9	26*	11
Cc1cc(=O)[nH]c(SCC(=O)Nc2nc3ccccc3s2)n1	-9	-3	-5	21*	8
Oc1cc(NCCN2CCOCC2)cc2cccnc12	6	16	11	21*	8
COC(=O)[C@@]1(Cc2ccc(F)cc2)[C@H]2c3cc(C(=O)N(C)C)n(Cc4ccc(C)o4)c3C[C@H]2CN1C(=O)c1ccccc1	-2	0	13	22*	nt
CC(C)(C)NC(=O)C[C@H]1C[C@H](C(=O)N2CCCCC2)[C@@]2(CCc3ccccc3)c3[nH]c4cc(-c5ccco5)ccc4c3CCN2C1=O	-13	2	-11	24*	-6
Cc1ccc2sc(C)[n+](CCCS(=O)(=O)[O-])c2c1	-6	-3	2	38*	4
NS(=O)(=O)c1ccc(CCN2C(=O)CCC2=O)cc1	-2	-2	1	-6	0
COc1ccc2cc1Oc1ccc(cc1)C[C@H]1c3c(cc4c(c3Oc3cc5c(cc3OC)CCN(C)[C@@H]5C2)OCO4)CCN1C	19*	-7	-3	3	-14
COc1cccc(NC(=O)NC2CCCCN(Cc3ccc(C)cc3)C2=O)c1 (stereo not given)	-4	-8	nt	-7	nt
COC(=O)Cc1cc(=O)n(-c2nc3ccccc3[nH]2)[nH]1	17	17	22*	3	36
CCN(CC)CCN(C(=O)c1ccc2ncsc2c1)c1nc2cc3c(cc2s1)OCO3	1	-1	-2	53*	15
Nc1cccc2nsnc12	7	2	10	7	5
O=C(CCNc1ccc(Cc2ccncc2)cc1)c1ccc([N+](=O)[O-])cc1	6	14	-2	36*	-3
CCOc1cc(NC(=S)Nc2cccc(C)c2)c(OCC)cc1NC(=O)CC(C)C	9	15	-6	24*	1
CCOc1ccc(C(=O)CCC(=O)Nc2ncccc2O)cc1	7	8	-5	6	-6
COc1ccc2c(c1)-c1nc(/N=C/c3ccc(O)cc3)sc1CC2	3	25	-8	36*	-1
CCOC(=O)Oc1ccc2c(=O)c(Oc3cccc(C)c3)coc2c1	-3	2	2	-2	51*
COc1ccc(CNC(=O)Nc2cccc(Cl)c2)cc1	nt	nt	nt	nt	-17
Cc1sc2nc(-c3cccnc3)[nH]c(=O)c2c1-c1ccccc1	-7	-7	-5	23*	-7
O=C(O)CSc1c2ccccc2cc2ccccc12	3	22	0	31*	-5
CC(=O)Nc1ccc(/C=C2/Sc3ccccc3C2=O)cc1	nt	nt	nt	nt	6
SMILES	SIAE inh	ABHD4 inh	TCR-CD3 inh	PRMT1 FP inh	HTRA1 inhibitor
Cc1ccccc1CN1CCCCC(NC(=O)c2ccc(F)c(F)c2)C1=O (stereo not given)	-1	-2	nt	-3	nt
CCOC(=O)[C@@]12CCCC=C1N(CCc1ccc(Cl)cc1)C(=O)[C@H]2CC(=O)NCc1ccc(OC)c(OC)c1	4	-1	nt	4	nt
CCCCNC(=O)CCC(=O)Nc1ccc2nc(N3CCCCC3)cc(C)c2c1	-2	0	2	-1	2
CSc1nc(=S)c2[nH]c(=S)[nH]c2[nH]1	-17	-3	7	88*	5
CC(=O)c1cc(F)c(N2CCN(CCC#N)CC2)cc1C	27*	3	-3	-4	-4
CCCC1CCC2(CCCN2CCOC(=S)Nc2ccccc2Cl)CC1 (stereo not given)	-6	3	nt	3	nt
COC(=O)[C@]1(Cc2ccccc2)NC=C(C(=O)c2ccc(F)cc2)[C@@H]1c1ccccc1	2	4	7	1	nt
Oc1ccccc1/C=N/n1c(COc2ccccc2)n[nH]c1=S	-4	-11	-4	8	4
Cc1ccc(S(=O)(=O)NN2C(=O)/C(=C/c3ccc(C(=O)O)cc3)SC2=S)cc1	-2	-12	0	22*	-1
COc1ccc(S[C@]2(C(=O)NCCc3ccccc3)CC(=O)N[C@@H]2c2ccc(OC)cc2)cc1	4	-6	nt	-6	nt
CCOc1ccc(CCNC(=O)c2[nH]c(C)c(C(C)=O)c2CC)cc1OCC	0	-3	4	1	-5
CC(C)CCNC(=O)C(NS(=O)(=O)c1ccc2c(c1)c(=O)n(C)c(=O)n2C)c1ccccc1 (stereo not given)	-6	-2	4	21*	4
COc1ccc(-c2cc(NC(=O)Cc3c(C)[nH]c4ccccc34)ccc2Nc2cccnc2)cc1F	17	9	-5	-1	nt
CCC[C@H]1[C@@H](OC(=O)NCc2cccs2)CC[C@@]23CCCN2C(=O)CCC[C@@H]13	2	-1	nt	-1	nt
COC(=O)c1c(N2C(=O)Nc3ccccc3N2O)sc2c1CCCC2	0	-8	-3	2	-4
CCOC(=O)[C@]12CCC=C1N(Cc1ccccc1)C(=O)[C@H](CC(=O)NCc1ccc(C)o1)C2	-3	-12	-9	23*	nt
Cc1ccc(NC(=O)CN2C(=O)N/C(=C/c3cccn3-c3ccc(C(=O)O)cc3)C2=O)cc1	1	3	11	30*	-4
O=C1N(Cc2ccccc2)c2ccccc2C12CCCc1oc(CCc3ccccc3)nc12 (stereo not given)	-2	-3	nt	-4	nt
COC(=O)[C@]12C[C@H](CC(=O)NCCc3ccccc3OC)C(=O)N(Cc3ccc(Cl)cc3Cl)C1=C[C@H](C1CCCC1)O[C@@H]2C	-1	-1	nt	-1	nt
O=C(CNS(=O)(=O)c1cc2ccccc2s1)N1CCN(c2ccccn2)CC1	-9	3	nt	-2	nt
CO[C@@]1(NC(=O)CSCC#N)C(=O)N2C(C(=O)O)=C(CSc3nnnn3C)CS[C@@H]21	7	-2	-3	10	6
CCCCc1c(O)nc(SCCN(C)C)n(-c2ccccc2)c1=O	3	-3	1	24*	-3
CCCC[C@H]1C2CC(OC(=O)Nc3cccc(C#N)c3)C(C2)[C@H]2CCCCN21 (stereo not given in full)	1	0	nt	-1	nt
CCNc1ccc(Br)cc(C(=O)/C=C/c2c(Cl)cccc2Cl)c1=O	nt	nt	nt	nt	58*
Cc1ccccc1OCC(=O)NCC(=O)OCC(=O)c1ccc([N+](=O)[O-])cc1	-3	1	12	24*	4
Cc1sc2nc(CSCC(=O)N(C)CC(=O)Nc3ccc(F)cc3)[nH]c(=O)c2c1C	7	3	6	23*	-5
O=C1C(NC(=O)C(F)(F)Br)CCCCN1Cc1cccc(C(F)(F)F)c1 (stereo not given)	-2	-6	nt	0	nt
